In ChEMBL document CHEMBL1667760, “Synthesis and biological evaluation of 3,5-diaryl isoxazoline/isoxazole linked 2,3-dihydroquinazolinone hybrids as anticancer agents” (2011):
Calls of active or inactive are those of the source. No cut-off for these calls is given here.

What was measured:
Malme-3M = experiment: Cytotoxicity against human MALME-3M cells after 48 hrs by sulforhodamine B assay; type: functional
Outline: (§1)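 Run by the NCI 60 human tumour cell line screen. A one-dose pre-test across sixty lines came first. The main test then used a 5-log dose range (10^-4–10^-8 M). Values derived per cell line were GI50 (log molar concentration for 50% net growth inhibition), TGI (total growth inhibition) and LC50 (50% net cell death).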

MCF7 [1] = experiment: Cell cycle arrest in human MCF7 cells assessed as accumulation at S phase at 5 uM after 24 hrs using propidium iodide staining by flow cytometry relative to control; type: functional
Outline: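 MCF-7 cells were seeded at 5×10^5 per 60 mm dish and grown 24 h. They were then exposed to 5 uM compound for a further 24 h, with untreated control cells alongside. Cells were trypsinised, fixed in ice-cold 70% ethanol (4 °C, 30 min), treated with 1 mg/ml RNase A (37 °C, 30 min) and stained with propidium iodide/citrate/Triton solution. DNA content was read by flow cytometry on 20,000 events.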

BT-549 = experiment: Cytotoxicity against human BT549 cells after 48 hrs by sulforhodamine B assay; type: functional; conditions: BT-549, 48 h
Outline: (§2)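 Run by the NCI 60-cell-line screen. A one-dose pre-test was done first, followed by the main test over a 5-log dose range (10^-4 to 10^-8 M). Results are reported as log molar GI50 (50% net growth inhibition), TGI (total growth inhibition) and LC50 (50% net cell death), with mean-graph midpoints across all lines.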

MCF7 [2] = experiment: Cytotoxicity against human MCF7 cells after 48 hrs by sulforhodamine B assay; type: functional; conditions: MCF7, 48 h
Outline: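 Cells were grown in RPMI 1640 with 10% FBS and 2 mM L-glutamine, plated at densities set by doubling time, and pre-incubated 24 h at 37 °C, 5% CO2. Drugs were tested at 0.1, 1, 10 and 100 µM in triplicate wells for 48 h continuous exposure. Cells were fixed with 10% TCA (final) and stained with 0.4% SRB. A540 was read against a 690 nm reference, and percent growth was calculated relative to control. Experiments were repeated three times.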

UACC-62 = experiment: Cytotoxicity against human UACC62 cells after 48 hrs by sulforhodamine B assay; type: functional; conditions: UACC-62, 48 h
Outline: (§3)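 NCI 60-cell-line panel screen of human tumor lines: a one-dose pre-test, then the main test over a 5-log range (10^-4–10^-8 M). GI50, TGI and LC50 are reported as log molar concentrations for 50% net growth inhibition, total growth inhibition and 50% net cell death. Mean graph midpoints are also calculated.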

KM12 = experiment: Cytotoxicity against human KM12 cells after 48 hrs by sulforhodamine B assay; type: functional; conditions: KM12, 48 h; outline: as §2
EKVX = experiment: Cytotoxicity against human EKVX cells after 48 hrs by sulforhodamine B assay; type: functional; outline: as §1
SW-620 = experiment: Cytotoxicity against human SW620 cells after 48 hrs by sulforhodamine B assay; type: functional; conditions: SW-620, 48 h; outline: as §3
SNB-75 = experiment: Cytotoxicity against human SNB75 cells after 48 hrs by sulforhodamine B assay; type: functional; conditions: SNB-75, 48 h; outline: as §3
MCF7 [3] = experiment: Reduction of cyclin B expression in human MCF7 cells at 5 uM after 24 hrs by Western blotting; type: functional, cell-based
Outline: (§4)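 MCF-7 cells, kept in DMEM with 10% fetal calf serum at 37 °C under 5% CO2, treated 24 h. Lysis in ice-cold RIPA with protease inhibitors; Bradford quantitation; 30 µg protein per lane on 12% SDS-PAGE, then PVDF. Primary antibodies (1:500) at 4 °C overnight; HRP secondary (1:2000); chemiluminescence detection; β-actin loading control.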

OVCAR-4 = experiment: Cytotoxicity against human OVCAR4 cells after 48 hrs by sulforhodamine B assay; type: functional; conditions: OVCAR-4, 48 h; outline: as §2
CCRF-CEM = experiment: Cytotoxicity against human CCRF-CEM cells after 48 hrs by sulforhodamine B assay; type: functional; outline: as §2
CAKI-1 = experiment: Cytotoxicity against human Caki1 cells after 48 hrs by sulforhodamine B assay; type: functional; conditions: CAKI-1, 48 h; outline: as §2
MCF7 [4] = experiment: Induction of apoptosis in human MCF7 cells assessed as nuclear fragmentation at 5 uM after 48 hrs by DAPI staining; type: functional, cell-based
Outline: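 MCF-7 cells grown on glass coverslips and incubated 48 h with or without compound. Fixed in 3% paraformaldehyde/0.02% glutaraldehyde in PBS, stained with DAPI, and nuclear morphology examined by fluorescence microscopy.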

NCI-H522 = experiment: Cytotoxicity against human NCI-H522 cells after 48 hrs by sulforhodamine B assay; type: functional; conditions: NCI-H522, 48 h; outline: as §2
SK-OV-3 = experiment: Cytotoxicity against human SKOV3 cells after 48 hrs by sulforhodamine B assay; type: functional; conditions: SK-OV-3, 48 h; outline: as §2
SK-MEL-5 = experiment: Cytotoxicity against human SK-MEL-5 cells after 48 hrs by sulforhodamine B assay; type: functional; conditions: SK-MEL-5, 48 h; outline: as §2
HCT-15 = experiment: Cytotoxicity against human HCT15 cells after 48 hrs by sulforhodamine B assay; type: functional; conditions: HCT-15, 48 h; outline: as §2
HOP-92 = experiment: Cytotoxicity against human HOP92 cells after 48 hrs by sulforhodamine B assay; type: functional; conditions: HOP-92, 48 h; outline: as §2
ACHN = experiment: Cytotoxicity against human ACHN cells after 48 hrs by sulforhodamine B assay; type: functional; outline: as §2
MCF7 [5] = experiment: Reduction of cyclin A expression in human MCF7 cells at 5 uM after 24 hrs by Western blotting; type: functional, cell-based; outline: as §4
A498 = experiment: Cytotoxicity against human A498 cells after 48 hrs by sulforhodamine B assay; type: functional; conditions: A498, 48 h; outline: as §2
MCF7 [6] = experiment: Reduction of CDK1 expression in human MCF7 cells at 5 uM after 24 hrs by Western blotting; type: functional, cell-based; outline: as §4
MDA-MB-435 = experiment: Cytotoxicity against human MDA-MB-435 cells after 48 hrs by sulforhodamine B assay; type: functional; conditions: MDA-MB-435, 48 h; outline: as §2
M14 = experiment: Cytotoxicity against human M14 cells after 48 hrs by sulforhodamine B assay; type: functional; conditions: M14, 48 h; outline: as §2
[7] = read-out: pLC50 (the source's name) (converted)

SMILES: COc1cc(C2NC(=O)c3ccccc3N2)ccc1OCCCCCOc1c(OC)cc(C2=NOC(c3cc(OC)c(OC)c(OC)c3)C2)cc1OC (configuration not stated)
- CC50 (Malme-3M; [7]): > 100 µM
- TGI (Malme-3M; read-out: pTGI): > 100 µM
- Activity (MCF7 [1]): 22.38%
- CC50 (BT-549; [7]): > 100 µM
- TGI (BT-549; read-out: pTGI): > 100 µM
- GI50 (MCF7 [2]): 282 nM
- CC50 (MCF7 [2]; [7]): > 100 µM
- TGI (MCF7 [2]; read-out: pTGI): > 100 µM
- GI50 (UACC-62): 257 nM
- CC50 (UACC-62; [7]): > 100 µM
- TGI (UACC-62; read-out: pTGI): > 100 µM
- GI50 (KM12): 5.5 µM
- CC50 (KM12; [7]): > 100 µM
- TGI (KM12; read-out: pTGI): > 100 µM
- CC50 (EKVX; [7]): > 100 µM
- TGI (EKVX; read-out: pTGI): > 100 µM
- GI50 (SW-620): 10.2 µM
- CC50 (SW-620; [7]): > 100 µM
- TGI (SW-620; read-out: pTGI): > 100 µM
- GI50 (SNB-75): 11.2 µM
- CC50 (SNB-75; [7]): > 100 µM
- TGI (SNB-75; read-out: pTGI): > 100 µM
- Activity (MCF7 [3]): Active
- GI50 (OVCAR-4): 355 nM
- CC50 (OVCAR-4; [7]): > 100 µM
- TGI (OVCAR-4; read-out: pTGI): > 100 µM
- GI50 (CCRF-CEM): 631 nM
- CC50 (CCRF-CEM; [7]): > 100 µM
- TGI (CCRF-CEM; read-out: pTGI): > 100 µM
- GI50 (CAKI-1): > 100 µM
- CC50 (CAKI-1; [7]): > 100 µM
- TGI (CAKI-1; read-out: pTGI): > 100 µM
- inhibition (MCF7 [4]): Active
- GI50 (NCI-H522): 10.7 µM
- CC50 (NCI-H522; [7]): 93.3 µM
- TGI (NCI-H522; read-out: pTGI (converted)): 31.6 µM
- GI50 (SK-OV-3): 25.1 µM
- CC50 (SK-OV-3; [7]): > 100 µM
- TGI (SK-OV-3; read-out: pTGI): > 100 µM
- GI50 (SK-MEL-5): 112 nM
- CC50 (SK-MEL-5; [7]): 933 nM
- TGI (SK-MEL-5; read-out: pTGI (converted)): 324 nM
- GI50 (HCT-15): 708 nM
- CC50 (HCT-15; [7]): > 100 µM
- TGI (HCT-15; read-out: pTGI): > 100 µM
- GI50 (HOP-92): 60.3 µM
- CC50 (HOP-92; [7]): > 100 µM
- TGI (HOP-92; read-out: pTGI): > 100 µM
- GI50 (ACHN): 324 nM
- CC50 (ACHN; [7]): > 100 µM
- TGI (ACHN; read-out: pTGI): > 100 µM
- Activity (MCF7 [5]): Active
- GI50 (A498): 19.5 µM
- CC50 (A498; [7]): > 100 µM
- TGI (A498; read-out: pTGI): > 100 µM
- Activity (MCF7 [6]): Active
- GI50 (MDA-MB-435): 417 nM
- CC50 (MDA-MB-435; [7]): > 100 µM
- TGI (MDA-MB-435; read-out: pTGI): > 100 µM
- GI50 (M14): 20.9 µM
- CC50 (M14; [7]): > 100 µM
- TGI (M14; read-out: pTGI): > 100 µM
